How the values were obtained:
[1] = test system: pAKT in T47D (PI3Kα^H1047R) cells; assay: pAKT AlphaLISA assay, T47D; type: cell-based; settings: for IC50: Homo sapiens, T47D, 24 h, read-out: pAKT AlphaLISA IC50 T47D, T47D (PI3Kα^H1047R), inhibition of pAKT formation after 24 h of treatment
[2] = test system: pAKT in SKBR3 (PI3Kα^WT) cells; assay: pAKT AlphaLISA assay, SKBR3; type: cell-based; settings: Homo sapiens, SK-BR-3, 24 h, read-out: pAKT AlphaLISA IC50 SKBR3
[3] = test system: T47D (PI3Kα^H1047R) cells; assay: Viability assay; type: cell-based; settings: for viability selectivity 1047R/WT IC50: T47D vs SKBR3 viability IC50
[4] = Intrinsic clearance in human hepatocytes; type: in vitro ADME
[5] = Intrinsic clearance in mouse hepatocytes; type: in vitro ADME
Outline: (§1)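 CLint was derived by scaling in vitro half-lives measured in pooled hepatocytes.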

[6] = Intrinsic clearance in rat hepatocytes; type: in vitro ADME
Outline: as §1

[7] = Intrinsic clearance in dog hepatocytes; type: in vitro ADME
Outline: as §1

Mouse pharmacokinetics = type: in vivo, CD-1 Mouse
Rat pharmacokinetics = type: in vivo; settings: male, Sprague-Dawley, plasma, iv, 3 mg/kg
[8] = test system: pAKT in HCC1954 tumors (PI3Kα^H1047R); assay: Single dose pharmacodynamic study, HCC1954 tumor model; type: in vivo, mouse; settings: PO 100 or 300 mg/kg single dose
Outline: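 Mice carried xenografts of HCC1954, an ER-/HER2+ human breast tumour line with endogenous PI3Kα H1047R. They received a single dose of test compound, and tumour pAKT modulation was measured at 1 h and at 8 h post dose.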

[9] = Metabolite ID in human hepatocytes; type: in vitro ADME

| IC50 [1] | IC50 [2] | Compound | other results |
| --- | --- | --- | --- |
| 2540 nM | – | Cc1cc(C(C)Nc2ccccc2C(=O)O)c2nc(N3CCCCC3)ncc2c1 (stereo not shown) [Compound 10] | – |
| 1 nM | 4740 nM | Cc1cc([C@@H](C)Nc2ccccc2C(=O)O)c2nc(N3CCCCC3)c(C#N)c(=O)n2c1 [Compound 12] | fold more potent than 8 ([1]; pAKT T47D): 3 fold; fold more stable in human hepatocytes than 8 ([4]; Clint human hepatocytes): 4 fold |
| 15 nM | – | Cc1cc([C@@H](C)Nc2ccc(Cl)cc2C(=O)O)c2nc(N3CCC(F)(F)CC3)c(C#N)c(=O)n2c1 [Compound 24] | – |
| > 10000 nM | > 10000 nM | Cc1cc([C@@H](C)Nc2ccccc2C(=O)O)c2nc(N3CCCCC3)c(C(N)=O)c(=O)n2c1 [Compound 14] | – |
| 28 nM | > 10000 nM | Cc1cc([C@@H](C)Nc2ccccc2C(=O)O)c2nc(N3CCCCC3)c(C(F)(F)F)c(=O)n2c1 [Compound 13] | – |
| 3 nM | 3180 nM | Cc1cc([C@@H](C)Nc2ccccc2C(=O)O)c2oc(N3CCC(C)(C)CC3)c(C)c(=O)c2c1 [Compound 4, reference compound] | – |

Second part, the molecule before the results:

| Compound | IC50 [1] | IC50 [2] | other results |
| --- | --- | --- | --- |
| Cc1cc([C@@H](C)Nc2ccccc2C(=O)O)c2nc(N3CCCCC3)c(C)c(=O)n2c1 [Compound 8] | 3 nM | 1460 nM | viability selectivity 1047R/WT IC50 [3]: > 83 |
| Cc1cc([C@@H](C)Nc2ccccc2C(=O)O)c2nc(C3CCC(F)(F)CC3)c(C#N)c(=O)n2c1 [Compound 19] | – | – | fold loss in potency in T47D cellular viability assay ([3]; on replacing the piperidine nitrogen (4,4-difluorocyclohexane)): 5 fold |
| Cc1ccccc1C1NC(=O)c2cc(NC3COC3)cc(NC(=O)c3csc4ccccc34)c21 (stereo not shown) [Compound 5, reference compound] | 332 nM | 115 nM | – |
| Cc1cc([C@@H](C)Nc2ccccc2C(=O)O)c2nc(N3CCCCC3)c(F)c(=O)n2c1 [Compound 11] | 0.3 nM | > 10000 nM | – |
| Cc1cc([C@@H](C)Nc2ccccc2C(=O)O)c2nc(N3CCC(F)(F)CC3)c(C#N)c(=O)n2c1 [Compound 17, (R)-2-((1-(3-Cyano-2-(4,4-difluoropiperidin-1-yl)-7-methyl-4-oxo-4H-pyrido[1,2-a]pyrimidin-9-yl)ethyl)amino)benzoic Acid] | – | – | fold decrease of intrinsic clearance in human hepatocytes compared to 12 [4]: 3 fold; CLint scaled [5]: 304 mL/min/kg; CLint scaled [6]: 70 mL/min/kg; CLint scaled [7]: 104 mL/min/kg; clearance (Mouse pharmacokinetics; female, CD-1, mouse, plasma, iv, 3 mg/kg): 180 mL/min/kg; bioavailability in rodents (Mouse pharmacokinetics; rodents (mouse and rat)): 48–57 %F; clearance (Rat pharmacokinetics): 46 mL/min/kg; pAKT inhibition after oral dosing [8]: negligible inhibition of pAKT; metabolite identified in human hepatocytes [9]: glucuronidation of the benzoic acid was the only discernible metabolite |
| Cc1cc(C(C)Nc2ccccc2C(=O)O)c2nc(N3CCC(C)(C)CC3)n(C)c(=O)c2c1 (stereo not shown) [Compound 9] | 179 nM | – | fold decrease in potency (viability) compared to compound 4 ([3]; T47D viability): 39 fold |
| Cc1cc([C@@H](C)Nc2ccccc2C(=O)O)c2nc(N3CCCCC3)cc(=O)n2c1 [Compound 7] | 78 nM | 5890 nM | viability selectivity 1047R/WT IC50 [3]: > 9 |
